This note sets out measurements from PMC8441110 (Computational and Structural Biotechnology Journal, 2021).

Where no end group is shown, it is not given here.

For one assay, the system named is Klebsiella pneumoniae (K. pneumoniae) (ATCC 43816). The assay is described as follows: MIC/MBC determination. The assay is classed as cell-based. The following applies: 10 µl from MIC wells on MHA, 37 °C, 20 h, no colony growth. A digest of the protocol:
(§1)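 Bacteria grown overnight at 37 °C in MHB and diluted to 5 × 10^5 CFU/ml. Peptide stocks in PBS, two-fold from 51200 µM to 100 µM, added 1 µl per 99 µl suspension. Norfloxacin (20 mg/l) was the positive control. After 20 h at 37 °C, OD 550 nm read; MIC = no apparent growth. For MBC, 10 µl from MIC and higher wells spotted on MHA, 37 °C 20 h; lowest without colonies.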
For the substance GVIFNALK-NH2 [GV8], the MBC (usually the lowest tested concentration that kills the bacteria rather than only halting them) was greater than 512 µM.
GVIFNALKGVAK-NH2 [GV12] had an MBC greater than 512 µM.
GVIFNALKGVAKTVAAQLLK-NH2 [GV20] displayed an MBC of 64 µM.

The assay is the same for the next values; noted with them: MHB, 5 × 10^5 CFU/ml, 37 °C, 20 h, read at 550 nm.
Take GVIFNALK-NH2 [GV8]: the MIC (as a rule, the smallest concentration in the dilution series that meets the test's criterion for growth inhibition) is greater than 512 µM.
On the same count and under the same terms, for GVIFNALKGVAK-NH2 [GV12] the value was greater than 512 µM.
With GVIFNALKGVAKTVAAQLLK-NH2 [GV20], the MIC is 32 µM.

The next assay deals with MRSA (ATCC BAA 1707). The assay is described as follows: MIC/MBC determination. Format: cell-based, Methicillin-resistant Staphylococcus aureus. The following applies: 10 µl from MIC wells on MHA, 37 °C, 20 h, no colony growth. Summed up:
as §1
As for GVIFNALK-NH2 [GV8], the MBC is greater than 512 µM.
GVIFNALKGVAK-NH2 [GV12] had an MBC greater than 512 µM.
With GVIFNALKGVAKTVAAQLLK-NH2 [GV20], the MBC is 32 µM.

The same assay, now with this note: MHB, 5 × 10^5 CFU/ml, 37 °C, 20 h, read at 550 nm.
GVIFNALK-NH2 [GV8] showed an MIC greater than 512 µM.
Substance GVIFNALKGVAK-NH2 [GV12] registered an MIC greater than 512 µM.
Regarding GVIFNALKGVAKTVAAQLLK-NH2 [GV20], the MIC was 16 µM.

For a further assay, the system named is Pseudomonas aeruginosa (P. aeruginosa) (ATCC 9027). The assay is described as follows: MIC/MBC determination. The assay is classed as cell-based. The note with it: 10 µl from MIC wells on MHA, 37 °C, 20 h, no colony growth. Summed up:
as §1
As for GVIFNALK-NH2 [GV8], the MBC was greater than 512 µM.
In the case of GVIFNALKGVAK-NH2 [GV12], the MBC is greater than 512 µM.
In the case of GVIFNALKGVAKTVAAQLLK-NH2 [GV20], the MBC is 64 µM.

The assay is the same for the next values; noted with them: MHB, 5 × 10^5 CFU/ml, 37 °C, 20 h, read at 550 nm.
As for GVIFNALK-NH2 [GV8], the MIC is greater than 512 µM.
For GVIFNALKGVAK-NH2 [GV12], the MIC was greater than 512 µM.
In turn, GVIFNALKGVAKTVAAQLLK-NH2 [GV20] yielded a minimal inhibitory concentration (MIC) of 32 µM.

A further assay relates to MRSA (BO42 V2E1 A). In words: MIC/MBC determination. Format: cell-based, Methicillin-resistant Staphylococcus aureus. The following applies: 10 µl from MIC wells on MHA, 37 °C, 20 h, no colony growth. Summed up:
as §1
Consider GVIFNALK-NH2 [GV8], for which the MBC was greater than 512 µM.
As to GVIFNALKGVAK-NH2 [GV12], the MBC is greater than 512 µM.
As to GVIFNALKGVAKTVAAQLLK-NH2 [GV20], the MBC was found to be 64 µM.

The same assay, now with this note: MHB, 5 × 10^5 CFU/ml, 37 °C, 20 h, read at 550 nm.
Substance GVIFNALK-NH2 [GV8] registered an MIC greater than 512 µM.
GVIFNALKGVAK-NH2 [GV12] returned an MIC greater than 512 µM.
The same measure, in the same setting: next, GVIFNALKGVAKTVAAQLLK-NH2 [GV20]: 32 µM.

The test system of another assay is S. aureus (NCTC 10788). In words: Condition sensitivity assay. The assay is classed as cell-based, Staphylococcus aureus. The note with it: MHB with 6 μM NH4Cl.
Consider GVIFNALKGVAKTVAAQLLK-NH2 [GV20], for which the MIC was found to be 4 µM.

The same assay, now with this note: MHB with 1 mM MgCl2.
The substance GVIFNALKGVAKTVAAQLLK-NH2 [GV20] displayed an MIC of 4 µM.

The same assay, now with this note: MHB with 2.5 mM CaCl2.
As to GVIFNALKGVAKTVAAQLLK-NH2 [GV20], the MIC is 4 µM.

The same assay, now with this note: MHB with 4 mM FeCl3.
In turn, GVIFNALKGVAKTVAAQLLK-NH2 [GV20] registered an MIC of 4 µM.

Still in this assay, the particulars now being: MHB with 4.5 mM KCl.
Substance GVIFNALKGVAKTVAAQLLK-NH2 [GV20] had an MIC of 8 µM.

Still in this assay, the particulars now being: MHB with 8 mM ZnCl2.
On to GVIFNALKGVAKTVAAQLLK-NH2 [GV20], for which the MIC amounted to 4 µM.

Staying with this assay, now noted: MHB with 150 mM NaCl.
Substance GVIFNALKGVAKTVAAQLLK-NH2 [GV20] registered an MIC of 4 µM.

The same assay, now with this note: MHB with 10% horse serum.
As to GVIFNALKGVAKTVAAQLLK-NH2 [GV20], the MIC was 8 µM.

Still in this assay, the particulars now being: PBS (no added salt).
For GVIFNALKGVAKTVAAQLLK-NH2 [GV20], the MIC came out at 4 µM.

Another assay relates to MRSA (BO38 V1S1 A). In words: MIC/MBC determination. The note with it: 10 µl from MIC wells on MHA, 37 °C, 20 h, no colony growth. The assay is classed as cell-based, Methicillin-resistant Staphylococcus aureus. A digest of the protocol: as §1
In turn, GVIFNALK-NH2 [GV8] came in with an MBC greater than 512 µM.
The substance GVIFNALKGVAK-NH2 [GV12] came in with an MBC greater than 512 µM.
The same measure, in the same setting: for GVIFNALKGVAKTVAAQLLK-NH2 [GV20] the value was 32 µM.

Staying with this assay, now noted: MHB, 5 × 10^5 CFU/ml, 37 °C, 20 h, read at 550 nm.
On to GVIFNALK-NH2 [GV8], for which the MIC is greater than 512 µM.
Consider GVIFNALKGVAK-NH2 [GV12], for which the MIC was greater than 512 µM.
For the substance GVIFNALKGVAKTVAAQLLK-NH2 [GV20], the MIC turned out to be 16 µM.

The subject of the next assay is MRSA (NCTC 12493). The assay is described as follows: MIC/MBC determination. The assay is classed as cell-based, Methicillin-resistant Staphylococcus aureus. The note with it: 10 µl from MIC wells on MHA, 37 °C, 20 h, no colony growth. Summed up:
as §1
GVIFNALK-NH2 [GV8] gave a minimum bactericidal concentration (MBC) greater than 512 µM.
Same read-out and setting: next, GVIFNALKGVAK-NH2 [GV12]: greater than 512 µM; GVIFNALKGVAKTVAAQLLK-NH2 [GV20]: 8 µM.

The assay is the same for the next values; noted with them: MHB, 5 × 10^5 CFU/ml, 37 °C, 20 h, read at 550 nm.
On to GVIFNALK-NH2 [GV8], for which the MIC is greater than 512 µM.
Same read-out and setting: for GVIFNALKGVAK-NH2 [GV12] the value was greater than 512 µM.
On the same count and under the same terms, for GVIFNALKGVAKTVAAQLLK-NH2 [GV20] the value was 8 µM.

For the next assay, the system named is MRSA (NCTC 12493). The assay is described as follows: Condition sensitivity assay. The note with it: MHB with 6 μM NH4Cl. Format: cell-based, Methicillin-resistant Staphylococcus aureus.
The substance GVIFNALKGVAKTVAAQLLK-NH2 [GV20] came in with a minimum inhibitory concentration (MIC) of 8 µM.

Staying with this assay, now noted: MHB with 1 mM MgCl2.
For GVIFNALKGVAKTVAAQLLK-NH2 [GV20], the MIC came out at 8 µM.

Staying with this assay, now noted: MHB with 2.5 mM CaCl2.
With GVIFNALKGVAKTVAAQLLK-NH2 [GV20], the MIC worked out at 16 µM.

Still in this assay, the particulars now being: MHB with 4 mM FeCl3.
In the case of GVIFNALKGVAKTVAAQLLK-NH2 [GV20], the MIC came to 8 µM.

The assay is the same for the next values; noted with them: MHB with 4.5 mM KCl.
Turning to GVIFNALKGVAKTVAAQLLK-NH2 [GV20], the MIC was found to be 16 µM.

The same assay, now with this note: MHB with 8 mM ZnCl2.
GVIFNALKGVAKTVAAQLLK-NH2 [GV20]: the MIC was determined as 8 µM.

Still in this assay, the particulars now being: MHB with 150 mM NaCl.
In the case of GVIFNALKGVAKTVAAQLLK-NH2 [GV20], the MIC stood at 8 µM.

Still in this assay, the particulars now being: MHB with 10% horse serum.
GVIFNALKGVAKTVAAQLLK-NH2 [GV20] returned an MIC of 16 µM.

The same assay, now with this note: PBS (no added salt).
As to GVIFNALKGVAKTVAAQLLK-NH2 [GV20], the MIC is 8 µM.

For a further assay, the system named is Escherichia coli (E. coli) (ATCC 8739). In words: MIC/MBC determination. The assay is classed as cell-based. The following applies: 10 µl from MIC wells on MHA, 37 °C, 20 h, no colony growth. Summed up:
as §1
Regarding GVIFNALK-NH2 [GV8], the MBC is greater than 512 µM.
Substance GVIFNALKGVAK-NH2 [GV12] returned an MBC greater than 512 µM.
On to GVIFNALKGVAKTVAAQLLK-NH2 [GV20], for which the MBC came to 32 µM.

The same assay, now with this note: MHB, 5 × 10^5 CFU/ml, 37 °C, 20 h, read at 550 nm.
Substance GVIFNALK-NH2 [GV8] yielded an MIC greater than 512 µM.
In turn, GVIFNALKGVAK-NH2 [GV12] displayed a minimum inhibitory concentration (MIC) greater than 512 µM.
GVIFNALKGVAKTVAAQLLK-NH2 [GV20] returned an MIC of 8 µM.

A further assay relates to Staphylococcus aureus (S. aureus) (NCTC 10788). In words: MIC/MBC determination. The assay is classed as cell-based. The following applies: 10 µl from MIC wells on MHA, 37 °C, 20 h, no colony growth. Summed up:
as §1
Substance GVIFNALK-NH2 [GV8] registered an MBC greater than 512 µM.
GVIFNALKGVAK-NH2 [GV12] yielded an MBC greater than 512 µM.
On to GVIFNALKGVAKTVAAQLLK-NH2 [GV20], for which the MBC came out at 8 µM.

The same assay, now with this note: MHB, 5 × 10^5 CFU/ml, 37 °C, 20 h, read at 550 nm.
In turn, GVIFNALK-NH2 [GV8] came in with an MIC greater than 512 µM.
The same measure, in the same setting: next, GVIFNALKGVAK-NH2 [GV12]: greater than 512 µM.
Substance GVIFNALKGVAKTVAAQLLK-NH2 [GV20] had an MIC of 4 µM.

The test system of the next assay is Enterococcus faecium (E. faecium) (NTCC-12697). In words: MIC/MBC determination. Format: cell-based. The note with it: 10 µl from MIC wells on MHA, 37 °C, 20 h, no colony growth. Summed up: as §1
In the case of GVIFNALK-NH2 [GV8], the MBC was greater than 512 µM.
With GVIFNALKGVAK-NH2 [GV12], the MBC is greater than 512 µM.
GVIFNALKGVAKTVAAQLLK-NH2 [GV20] returned an MBC of 64 µM.

Staying with this assay, now noted: MHB, 5 × 10^5 CFU/ml, 37 °C, 20 h, read at 550 nm.
As for GVIFNALK-NH2 [GV8], the MIC is greater than 512 µM.
As to GVIFNALKGVAK-NH2 [GV12], the MIC was greater than 512 µM.
GVIFNALKGVAKTVAAQLLK-NH2 [GV20] gave an MIC of 16 µM.
